# From ChEMBL document CHEMBL2010769, “Synthesis and antiviral activity of 6-deoxycyclopropavir, a new prodrug of cyclopropavir” (Bioorg Med Chem, 2012)
# Activity calls are given as the source filed them. The rule behind the calls is not given here.
# What was measured:
# Human alphaherpesvirus 1 = experiment: Antiviral activity against HSV1 infected in HFF assessed as reduction in virus induced cytopathic effect; format: functional, organism-based
# Mus musculus [1] = experiment: Toxicity in BALB/c mouse assessed as changes in behavior at 50 mg/kg, po qd for 5 days relative to control; format: organism-based; parameters: dose 50 mg/kg, route oral; conditions: in vivo, 120 h
# Outline: (§1)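 Uninfected female BALB/c mice, 3 weeks old, in groups of 5. Compound suspended in 0.4% carboxymethylcellulose and given orally in 0.2 mL once daily for 5 days at 50, 16.7 or 5.6 mg/kg. Mean group body weight tracked over days 1–5 plus day 6 recovery. Clinical signs (ruffled coat, behaviour) were observed. Comparison was with vehicle-treated or untreated mice.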
# Mus musculus [2] = experiment: Toxicity in BALB/c mouse assessed as body weight loss at 5.6 mg/kg, po qd for 5 days relative to control; format: organism-based; parameters: dose 5.6 mg/kg, route oral; conditions: in vivo, 120 h; outline: as §1
# Mus musculus [3] = experiment: Toxicity in BALB/c mouse assessed as changes in behavior at 5.6 mg/kg, po qd for 5 days relative to control; format: organism-based; parameters: dose 5.6 mg/kg, route oral; conditions: in vivo, 120 h; outline: as §1
# Murid betaherpesvirus 1 [4] = experiment: Antiviral activity against MCMV infected in BALB/c mouse assessed as decrease in virus-induced mean day of death at 50 mg/kg, po qd for 5 days administered 24 hrs after viral infection (reference value: 4.9 +/- 0.7 days); format: functional
# Human betaherpesvirus 5 [5] = experiment: Antiviral activity against HCMV Toledo infected in human thymus/liver tissue xenografted in SCID mouse assessed as mean log10 genome equivalents/animal at 12.5 mg/kg, po qd for 21 days by RT-PCR analysis (reference value: 3.82 +/- 1.24); format: functional, strain Toledo
# Human betaherpesvirus 5 [6] = experiment: Antiviral activity against HCMV Toledo infected in human thymus/liver tissue xenografted in SCID mouse assessed as decrease in viral infection at 6.25 mg/kg, po qd for 28 days by RT-PCR analysis (reference value: 92%); format: functional, strain Toledo; parameters: scale not given: the % may be the effect or the level left
# Human betaherpesvirus 5 [7] = experiment: Antiviral activity against HCMV Toledo infected in human thymus/liver tissue xenografted in SCID mouse assessed as decrease in viral infection at 12.5 mg/kg, po qd for 14 days by RT-PCR analysis (reference value: 92%); format: functional, strain Toledo; parameters: scale not given: the % may be the effect or the level left
# Murid betaherpesvirus 1 [8] = experiment: Antiviral activity against MCMV infected in BALB/c mouse assessed as decrease in virus-induced mortality at 5.6 mg/kg, po qd for 5 days administered 48 hrs after viral infection (reference value: 100%); format: functional; parameters: scale not given: the % may be the effect or the level left
# Outline: (§2)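 Female BALB/c mice (3 weeks, 15/group) were inoculated ip with MCMV Smith at about LD90. Oral dosing of 0.2 mL in 0.4% CMC ran once daily for 5 days, starting 24 or 48 h post-inoculation. Mice were observed daily for 21 days. Mortality was compared with CMC placebo by Fisher's exact test.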
# Human betaherpesvirus 5 [9] = experiment: Antiviral activity against HCMV Toledo infected in human thymus/liver tissue xenografted in SCID mouse assessed as decrease in viral infection at 6.25 mg/kg, po qd for 14 days by RT-PCR analysis (reference value: 92%); format: functional, strain Toledo; parameters: scale not given: the % may be the effect or the level left
# [10] = Prodrug activation assessed as cyclopropavir formation in presence of cow milk xanthine oxidase; conditions: cattle
# Outline: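 Cow-milk xanthine oxidase, 0.4 units, acting on 0.07 mM substrate in 0.05 M Na2HPO4, pH 7.5, at room temperature. Conversion followed continuously at 304 nm. UV spectra were taken before enzyme addition (T = 0) and at 720 min and matched against authentic parent and product.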
# Murid betaherpesvirus 1 [11] = experiment: Antiviral activity against MCMV infected in BALB/c mouse assessed as decrease in virus-induced mean day of death at 16.7 mg/kg, po qd for 5 days administered 48 hrs after viral infection (reference value: 5.1 +/- 0.9 days); format: functional
# Human betaherpesvirus 5 [12] = experiment: Antiviral activity against HCMV Toledo infected in human thymus/liver tissue xenografted in SCID mouse assessed as mean log10 genome equivalents/animal at 6.25 mg/kg, po qd for 21 days by RT-PCR analysis (reference value: 3.82 +/- 1.24); format: functional, strain Toledo
# Human betaherpesvirus 5 [13] = experiment: Antiviral activity against HCMV Toledo infected in human thymus/liver tissue xenografted in SCID mouse assessed as decrease in viral infection at 6.25 mg/kg, po qd for 21 days by RT-PCR analysis (reference value: 92%); format: functional, strain Toledo; parameters: scale not given: the % may be the effect or the level left
# Human alphaherpesvirus 3 = experiment: Antiviral activity against VZV infected in HFF assessed as reduction in virus induced cytopathic effect; format: functional, organism-based
# Murid betaherpesvirus 1 [14] = experiment: Antiviral activity against MCMV infected in BALB/c mouse assessed as decrease in virus-induced mortality at 50 mg/kg, po qd for 5 days administered 24 hrs after viral infection (reference value: 67%); format: functional; parameters: scale not given: the % may be the effect or the level left; outline: as §2
# Mus musculus [15] = experiment: Toxicity in BALB/c mouse assessed as ruffled coat appearance at 50 mg/kg, po qd for 5 days relative to control; format: organism-based; parameters: dose 50 mg/kg, route oral; conditions: in vivo, 120 h; outline: as §1
# Human betaherpesvirus 5 [16] = experiment: Antiviral activity against HCMV Toledo infected in human thymus/liver tissue xenografted in SCID mouse assessed as decrease in viral infection at 12.5 mg/kg, po qd for 28 days by RT-PCR analysis (reference value: 92%); format: functional, strain Toledo; parameters: scale not given: the % may be the effect or the level left
# Human betaherpesvirus 5 [17] = experiment: Antiviral activity against HCMV AD169 infected in HFF assessed as reduction in virus induced cytopathic effect; format: functional, organism-based; conditions: Human betaherpesvirus 5, AD169
# Outline: (§3)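 HCMV work used human foreskin fibroblasts as primary cultures, propagated in MEM with 10% FBS and L-glutamine, with or without antibiotics.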
# Human gammaherpesvirus 4 = experiment: Antiviral activity against Epstein-Barr virus infected in Akata cells by DNA hybridization assay; format: functional, organism-based; conditions: human gammaherpesvirus 4, Akata
# Murid betaherpesvirus 1 [18] = experiment: Antiviral activity against MCMV infected in BALB/c mouse assessed as decrease in virus-induced mortality at 50 mg/kg, po qd for 5 days administered 48 hrs after viral infection (reference value: 100%); format: functional; parameters: scale not given: the % may be the effect or the level left; outline: as §2
# Human betaherpesvirus 5 [19] = experiment: Antiviral activity against HCMV Toledo infected in human thymus/liver tissue xenografted in SCID mouse assessed as mean log10 genome equivalents/animal at 12.5 mg/kg, po qd for 28 days measured on day 35 by RT-PCR analysis (reference value: 3.28 +/- 1.422); format: functional, strain Toledo
# [20] = Cytotoxicity against HFF; format: cell-based; conditions: human, HFF cells
# Mus musculus [21] = experiment: Toxicity in BALB/c mouse assessed as body weight loss at 16.7 mg/kg, po qd for 5 days relative to control; format: organism-based; parameters: dose 16.7 mg/kg, route oral; conditions: in vivo, 120 h; outline: as §1
# Human betaherpesvirus 5 [22] = experiment: Antiviral activity against HCMV Towne infected in HFF by plaque reduction assay; format: functional, organism-based; conditions: Human betaherpesvirus 5, Towne; outline: as §3
# Murid betaherpesvirus 1 [23] = experiment: Antiviral activity against MCMV infected in BALB/c mouse assessed as decrease in virus-induced mean day of death at 5.6 mg/kg, po qd for 5 days administered 24 hrs after viral infection (reference value: 4.9 +/- 0.7 days); format: functional
# Vaccinia virus = experiment: Antiviral activity against Vaccinia virus infected in HFF assessed as reduction in virus induced cytopathic effect at 100 uM; format: functional, organism-based; conditions: Orthopoxvirus vaccinia
# Human betaherpesvirus 5 [24] = experiment: Antiviral activity against HCMV Toledo infected in human thymus/liver tissue xenografted in SCID mouse assessed as decrease in viral infection at 6.25 mg/kg, po qd for 28 days measured on day 35 by RT-PCR analysis (reference value: 67%); format: functional, strain Toledo; parameters: scale not given: the % may be the effect or the level left
# Human betaherpesvirus 5 [25] = experiment: Antiviral activity against HCMV Toledo infected in human thymus/liver tissue xenografted in SCID mouse assessed as mean log10 genome equivalents/animal at 6.25 mg/kg, po qd for 28 days by RT-PCR analysis (reference value: 3.73 +/- 0.784); format: functional, strain Toledo
compound,measurement,setting,value
Nc1ncc2ncn(/C=C3/CC3(CO)CO)c2n1,EC50,Human alphaherpesvirus 1,> 300 µM
same,Activity,Mus musculus [1],Non-toxic
same,Activity,Mus musculus [2],Non-toxic
same,Activity,Mus musculus [3],Non-toxic
same,Activity,Murid betaherpesvirus 1 [4],8.3 days
same,Activity,Human betaherpesvirus 5 [5],2.94
same,Activity,Human betaherpesvirus 5 [6],58%
same,Activity,Human betaherpesvirus 5 [7],100%
same,Activity,Murid betaherpesvirus 1 [8],0%
same,Activity,Human betaherpesvirus 5 [9],92%
same,Drug metabolism,[10],Active
same,Activity,Murid betaherpesvirus 1 [11],7 days
same,Activity,Human betaherpesvirus 5 [12],3.14
same,Activity,Human betaherpesvirus 5 [13],92%
same,EC50,Human alphaherpesvirus 3,> 300 µM
same,Activity,Murid betaherpesvirus 1 [14],47%
same,Activity,Mus musculus [15],Non-toxic
same,Activity,Human betaherpesvirus 5 [16],50%
same,EC50,Human betaherpesvirus 5 [17],> 300 µM
same,EC50,Human gammaherpesvirus 4,27 µM
same,Activity,Murid betaherpesvirus 1 [18],67%
same,Activity,Human betaherpesvirus 5 [19],2.69
same,CC50,[20],> 100 µM
same,Activity,Mus musculus [21],Non-toxic
same,EC50,Human betaherpesvirus 5 [22],> 100 µM
same,Activity,Murid betaherpesvirus 1 [23],6 days
same,Activity,Vaccinia virus,inactive
same,Activity,Human betaherpesvirus 5 [24],100%
same,Activity,Human betaherpesvirus 5 [25],2.81
